The chains are these.
B1: tRNA (parent)
chain: GUUCCGUUGGCGUAAUGGUAACGCGUCUCCCUCCUAAGGAGAAGACUGCGGGUUCGAGUCCCGUACGGAACG

Variants at the floor of the assay were thinned out.

In the series the parent is B1. Nature of the series: yeast fitness relative to wild type (ratio to wild type); higher = fitter; tRNA-Arg(CCU), competitive growth, 37 C, YPD. The method in brief:
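Variants of the tRNA-Arg(CCU) gene were chemically synthesised with a 3% per-site mutation rate across 69 sites and placed at the native genomic locus in Saccharomyces cerevisiae. Six parallel replicates of the pooled strains were competed in YPD at 37°C for 24 hours, and gene amplicons from the start and end populations were read by 100-nucleotide paired-end sequencing. Darwinian fitness relative to wild type was derived from changes in genotype frequencies. Genotypes required ≥ 100 starting reads, and estimates < 0.5 were set to 0.5.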
Take U3A C5G A21U: the yeast fitness worked out at 0.539.
With U3A C29G A40U G41C A42C the figure was no more than 0.5; with U3A C11U C55G C60G, no more than 0.5.
With U3A C11A C29U A57C the figure was no more than 0.5; with U3A C30G C31U C61U, no more than 0.5.
On to U3A C27G C31U C33U A42C, for which the yeast fitness is no more than 0.5.
With U3A C30U C31U G52A the figure was no more than 0.5; with U3A C11G G17C C24G C46A A65U, no more than 0.5.
With U3A C22G C30U U32G U53C G68C A70G the figure was no more than 0.5; with U3A A42G U53A, no more than 0.5.
In the case of U3A C5G C46G U53A, the yeast fitness came out at 0.527.
With U3A C11G A40G U53G G68C the figure was 0.654; with U3A C24U C30U, no more than 0.5.
As for U3A C24U C46U G48A C49G, the yeast fitness is no more than 0.5.
Take U3A C4U A37G A40U: the yeast fitness was no more than 0.5.
On to U3A C4A U16A C30G U53C C66U A70G, for which the yeast fitness was no more than 0.5.
With U3A C27G the figure was 0.643.
The same measure for U3A C27A: 0.86.
For U3A C27U A69C, the yeast fitness was 0.713.
With U3A C11G G17C C24G C46A G68C the figure was 0.553; with U3A A42G C66U, 0.595; with U3A C30G U54C, 0.502.
On to U3A C11A C33U A37U G39C, for which the yeast fitness is no more than 0.5.
The same measure for U3A C5A G12C G25A C30U A69C: no more than 0.5; for U3A C22G C29U: 0.55; for U3A C11U A37U G41A G52C A57C: no more than 0.5.
With U3A C4U U13A A36U C62A C66U the figure was no more than 0.5; with U3A C22G C24U G39A, no more than 0.5.
The same measure for U3A C24U A40U G48A: no more than 0.5.
For the variant U3A A70U, the yeast fitness is 0.86.
The same measure for U3A A70C: 0.988.
Regarding U3A C4U A70G, the yeast fitness came out at 0.59.
Take U3A C5U: the yeast fitness was 0.85.
Consider U3A C22G C27G U59G A69G, for which the yeast fitness is no more than 0.5.
For the variant U3A A57C, the yeast fitness came out at 0.714.
The same measure for U3A C4U G25C G58C: no more than 0.5.
As for U3A A45C C62G, the yeast fitness is no more than 0.5.
The same measure for U3A C5G G10A C31U C33G G48C: no more than 0.5; for U3A C5U C62A: no more than 0.5.
The same measure for U3A C4G G6A U26G A70U: no more than 0.5; for U3A C24G C31U C62A: no more than 0.5.
For U3A C30G C55U, the yeast fitness was 0.673.
As for U3A C5A G6C A14C G48C C55U G63U, the yeast fitness was no more than 0.5.
The same measure for U3A C11G G41C: 0.61.
In the case of U3A C30U G52A, the yeast fitness was no more than 0.5.
With U3A C4G U59A A65C A70C the figure was no more than 0.5; with U3A A57G A69U, 0.983.
With U3A A43U C49U the figure was 0.69.
With U3A A69C, the yeast fitness was 0.919.
The same measure for U3A C4U A43G: 0.579; for U3A C24G C33G G51A U53A G56A G67C: no more than 0.5; for U3A C5A C66U: no more than 0.5.
The same measure for U3A C30G C33U: 0.536; for U3A C31A C34A A37C: 0.661.
With U3A C22G C29U A65C the figure was no more than 0.5.
In the case of U3A C30G C31U G67C, the yeast fitness is no more than 0.5.
With U3A C5G G67C the figure was 1.
Regarding U3A C30U A43C, the yeast fitness was found to be 0.554.
Consider U3A C22G C33G G51A, for which the yeast fitness was no more than 0.5.
With U3A C30G G38C, the yeast fitness was 0.987.
Turning to U3A C5A G6C A15G U16A U26G, the yeast fitness was determined as 0.512.
On to U3A C4A U8C C29G A37C A70C, for which the yeast fitness was no more than 0.5.
The same measure for U3A C29G C60G: no more than 0.5; for U3A C4U U7A C24U C60U: no more than 0.5; for U3A C24U G39A C55A: no more than 0.5.
As for U3A C5U A43G, the yeast fitness stood at 0.607.
U3A C27A A43G: the yeast fitness came out at 0.586.
As for U3A C24G U47C A57U, the yeast fitness was no more than 0.5.
For U3A C30U A42G, the yeast fitness is 0.757.
The same measure for U3A C5A G12C G25A C30U: no more than 0.5; for U3A C24G C31U C61A: 0.533.
As to U3A C22G G48A, the yeast fitness worked out at 0.544.
Regarding U3A C11U C29A A42G, the yeast fitness worked out at 0.629.
The same measure for U3A C4A U8C C30U A45C G52C: no more than 0.5; for U3A C4A U16A C30G U53C G67U: no more than 0.5.
In the case of U3A C4A U16A C30G U53C G67A, the yeast fitness turned out to be 0.604.
With U3A C29A A37G the figure was no more than 0.5; with U3A C31U A36C, 0.571; with U3A C24G, 0.645.
The same measure for U3A C24U: 0.765; for U3A C30G G38C A69C: 0.671; for U3A C4A U8C C29G C33G A42G G48A: no more than 0.5.
On to U3A C4G U8A G50A A57C A70U, for which the yeast fitness is 0.548.

The values above are taken from the RNAGym collection of RNA variant scans (doi:10.1126/science.aae0568).
